Consider one compound from article PMC8184462 (Annals of Translational Medicine, 2021).

Data set [1] is classed as in vivo, human. In short, it runs like this:
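Urine and feces were collected until cumulative recovery exceeded 80% of dose and fell below 1% of dose per day on 2 consecutive days. Radioactivity was counted by liquid scintillation: urine directly, feces after homogenization with solvent and combustion with CO2 trapping. Each interval's excretion was expressed relative to the actual administered radioactivity (vial content minus residue), then summed cumulatively.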

Data set [2] concerns T790M-mutant NSCLC cell line LU1868. The following applies: ref [14],[15]; cited from earlier work.
In data set [3] the test system is NSCLC HCC827 cell line harboring EGFR-sensitive mutants. The following applies: ref [14],[15]; cited from earlier work.
Data set [4] is described as follows: Plasma pharmacokinetics of unlabeled almonertinib and metabolite HAS-719. In kind it is in vivo, human. In short, it runs like this:
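Four healthy fasted male volunteers received one oral [14C]-labeled suspension of the test compound (110 mg/50 µCi) and ate lunch 4 h after dosing. Blood (7 mL) was drawn predose and at 1–504 h, centrifuged (3,000 rpm, 10 min) and stored at –20 °C. Parent and metabolite were quantified by validated LC-MS/MS. Noncompartmental parameters are reported as mean ± SD.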

The subject of a further data set is NSCLC. Particulars: ref [15], cited from earlier work.
In data set [5] the test system is T790M-mutant NSCLC cell line H1975. Particulars: ref [14],[15]; cited from earlier work.

One may read the CL/F as the apparent clearance, not corrected for the fraction that reaches the circulation. Broadly, the AUC(0-inf) is the area under the concentration-time curve extrapolated to infinity. The AUC(0-t) is exposure summed from dosing to a finite time, without extrapolation to infinity. By Cmax is commonly meant the highest concentration seen after dosing. As usually defined, the Tmax is the time from dosing to the highest level. For orientation: Vd/F means the volume of distribution divided by bioavailability. A word on the half-life: it is the time in which the quantity being followed falls by half.

As to `C=CC(=O)Nc1cc(Nc2nccc(-c3cn(C4CC4)c4ccccc34)n2)c(OC)cc1N(C)CCN(C)C` [HS-10296, almonertinib], the Main excretion route result in data set [1] (0–504 hours) is “mainly excreted via feces”. The “Cumulative excretion rate of drug TRA (urine + feces)” value in data set [1] (0–504 hours after administration, % of dose) was 90.19%±4.18%. In data set [1] (0–504 hours, % of dose), the “Cumulative excretion rate in feces” value is 84.75%±3.35% and the “Cumulative excretion rate in urine” value is given as 5.44%±0.83%. In addition, the Growth inhibition result in data set [2] is “potently inhibited the growth”. The Growth inhibition result in data set [3] was “potently inhibited the growth”. Besides, the CL/F in data set [4] (LC-MS/MS, single oral 110 mg/50 µCi, mean±SD) was 36.8 ± 10.8 L/h. Also, in data set [4] (male, human, po, 110 mg), the AUC(0-inf) stood at 3160 ng·h/mL, the AUC(0-t) came out at 2900 ng·h/mL, the Cmax came to 119 ± 27.7 ng/mL and the Tmax came to 5.25 ± 3.2 h. For the same compound, in data set [4] (male, human, po, 110 mg), the Vd/F was found to be 1270 L and the half-life is 25 ± 6.41 h. In addition, the Tolerability entry in the data set on NSCLC (26 patients, 55, 110, 220, 260 mg, single or multiple dose) is recorded as “well tolerated”. The “Dose linearity of metabolism” value in the data set on NSCLC (55–260 mg) is “linear trend”. The Antitumor activity entry in the data set on NSCLC (NSCLC patients, dose-escalation cohort) is “preliminary antitumor activity”. Moreover, the Growth inhibition result in data set [5] is on record as “potently inhibited the growth”.
